Screening results from PubChem.
An excerpt weighted towards active compounds, which were near 2.5% of everything screened.
miR-122 sensor: miR-122 Renilla sensor signal increase in Huh7, primary screen, miR-122 inhibitor project, cell-based, single point, plate reader | 340,000 tested, 0.3% active | activation (reporter increase), % at 12.5 µM | Huh7 miR-122 Renilla luciferase sensor, 48 h; neutral wells = 0, positive control = 100;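 active means mean replicate activation score at least 90 and every replicate individually at or above 90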;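 further: higher luciferase means less miR-122 activity so hits act as miR-122 inhibitors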
E-selectin induc: E-selectin induction in HUVECs, primary screen, imaging, HUVEC, immunofluorescence imaging, single point | P16581 | 260,000 tested, 0.37% active | normalized: neutral wells 0, TNF-alpha wells 100 | activation, % at 7.58 µM;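 active means mean E-selectin-positive cell signal at least 10% of the positive control, reached in at least 60% of replicates, without over 20% cell loss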
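Material: HUVEC primary endothelial cells; Amount: 3,000 cells per well; Dosing: single concentration; Medium: EGM-2 growth medium on 0.1% gelatin-coated wells; Read-out basis: percent E-selectin-positive cells; Signal: immunofluorescence imaging; Control set: TNF-alpha, DMSO.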
FGF22 binding: binders of human FGF22 protein, primary screen, FGF22 synaptogenesis inhibitor project, biophysical, thermal shift, single point | Fibroblast growth factor 22 (Homo sapiens), Q9HCT0 | recombinant FGF22 thermal shift, SYPRO orange fluorescence; percent of sucrose octasulfate shift, DMSO zero | activity (Tm shift, normalised), % at 9.99 µM | 340,000 tested, 1.5% active | AID 651658, 2012;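 active means mean Tm shift, scaled 0 neutral to 100 positive control, at about 1.3% or above, every replicate too, limit read from the data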
Target sequence (Q9HCT0 whole entry, looked up): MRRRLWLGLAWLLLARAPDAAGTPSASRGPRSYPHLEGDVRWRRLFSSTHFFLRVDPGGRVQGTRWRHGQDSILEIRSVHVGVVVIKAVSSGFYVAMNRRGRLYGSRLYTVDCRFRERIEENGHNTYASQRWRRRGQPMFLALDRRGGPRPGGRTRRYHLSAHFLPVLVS
S100A4 MyoIIA: inhibitors of S100A4-myosin IIA peptide binding, primary screen, biochemical, fluorescence polarization, TAMRA-MyoIIA peptide. inhibition, % at 10.7 µM. 360,000 tested, 0.14% active;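 active means mean inhibition of at least 70% across replicates, with every replicate also reaching that level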
Target sequence (P26447 whole entry, looked up): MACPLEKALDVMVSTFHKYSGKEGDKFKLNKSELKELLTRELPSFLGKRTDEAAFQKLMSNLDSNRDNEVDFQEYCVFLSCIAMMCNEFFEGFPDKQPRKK
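Test system: S100A4 monomer protein. Medium: HEPES buffer with Ca2+, pH 7.2. Reagent: fluorescent myosin IIA peptide, 5 nM. Compound dosing: single-point compound testing. Timing: 5 min between mix addition and reading. Benchmarks: DMSO neutral and TFP positive wells.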
SIRT5 block: SIRT5 desuccinylase inhibitors, primary screen, biochemical, fluorescence imaging, single point, set 5. NAD-dependent protein deacylase sirtuin-5, mitochondrial (Homo sapiens), Q9NXA8. Purified SirT5, succinyl-peptide AMC, trypsin-coupled fluorescence. inhibition, % at 15 µM. 330,000 tested, 1.1% active. AID 652115, 2013; in the data active means inhibition above about 15%
Target sequence (Q9NXA8 whole entry, looked up): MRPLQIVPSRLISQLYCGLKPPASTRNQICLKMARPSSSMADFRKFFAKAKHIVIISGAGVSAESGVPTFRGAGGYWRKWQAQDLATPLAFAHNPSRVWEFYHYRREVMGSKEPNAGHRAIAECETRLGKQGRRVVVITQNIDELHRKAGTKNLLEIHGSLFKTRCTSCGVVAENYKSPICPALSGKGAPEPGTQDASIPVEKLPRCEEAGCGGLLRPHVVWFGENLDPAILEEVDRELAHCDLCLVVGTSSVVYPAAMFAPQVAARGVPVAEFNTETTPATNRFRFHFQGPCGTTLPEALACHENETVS
An asterisk follows results filed as active; . = no result shown; [ ] = remark or other dose.

SMILES | miR-122 sensor | E-selectin induc | FGF22 binding | S100A4 MyoIIA | SIRT5 block
COc1ccccc1NC(=O)COC(=O)c1[nH]c(=O)[nH]c(=O)c1N | 6.4 | . | -0.1 | 5.5 | 17.2*
O=S(=O)(c1ccccc1)N1C[C@H]2[C@@H](c3ccccc31)[C@H](CO)N2Cc1ccc2c(c1)OCO2 | 10.0[16.7 µM] | 0.4 | 0.2 | 20.9 | 0.2
O=C(NCC1CCCO1)c1ccc(NS(=O)(=O)c2ccccc2)cc1 (stereo not given) | 2.6 | . | 44.7* | -5.0 | -1.9
C[C@@H]1CN([C@H](C)CO)C(=O)c2cc(NC(=O)Nc3ccc4c(c3)OCO4)ccc2O[C@H]1CN(C)S(=O)(=O)c1ccccc1 | 4.2[16.7 µM] | 33.7* | -0.2 | 1.2 | 0.6
Cc1ccc(-c2cn3cccnc3n2)cc1 | -4.5 | 1.9 | 0.0 | 1.0 | -61.9
C[C@@H]1CN([C@@H](C)CO)C(=O)Cc2cc(NS(=O)(=O)c3ccc(F)cc3)ccc2O[C@@H]1CN(C)C(=O)NC1CCCCC1 | 1.0[16.7 µM] | 0.1 | 0.0 | 1.5 | 18.8*
COc1ccccc1NC(=O)COC(=O)c1ccc([N+](=O)[O-])s1 | . | 2.5 | -0.1 | -3.4 | 23.1*
C[C@@H]1CN([C@@H](C)CO)C(=O)c2cc(NC(=O)Nc3ccc4c(c3)OCO4)ccc2O[C@@H]1CN(C)S(=O)(=O)c1ccccc1 | -2.7[16.7 µM] | -3.1 | -0.1 | 5.7 | 4.6
O=C(CC(c1ccco1)S(=O)(=O)c1ccccc1)c1ccccc1 (stereo not given) | 3.7 | 0.1 | 0.3 | -5.1 | 20.3*
N#Cc1ccc(C(=O)NC(=S)N2CCN(C=O)CC2)cc1 | 1.1 | 2.1 | -0.3 | -1.5 | 20.0*
OC[C@H]1[C@@H](c2ccc(C#Cc3ccccc3)cc2)[C@@H]2CN(CC3CCOCC3)CCCCN12 | -6.0[16.7 µM] | -0.3 | -0.3 | -0.4 | -2.5
C/C(=N\NC(=O)c1cccc(S(=O)(=O)Nc2cccc(Cl)c2)c1)c1cccs1 | 148.4* | . | -0.3 | -5.3 | -3.5
CCn1c(=O)cc(N2CCOCC2)[nH]c1=O | . | -0.2 | 43.0* | -1.3 | 1.4
Cc1ccc(C(=O)CNc2cccc([N+](=O)[O-])c2)cc1 | -2.4 | . | 43.1* | -0.3 | 0.2
N#Cc1c(SCC(=O)Nc2nc3ccccc3s2)sc2c(O)cc(=O)[nH]c12 | 13.8 | 1.0 | 1.1 | 15.5 | 11.9
COc1ccc(-c2c[n+]3c(n2-c2c(C)n(C)n(-c4ccccc4)c2=O)CCCCC3)cc1 | -3.4 | -0.6 | 43.1* | -1.4 | -2.3
COc1ccc(/C=C/C(=O)c2ccoc2)cc1 | . | . | . | -7.2 | -4.7
O=C(NNC(=O)c1cc2cc3ccccc3nc2s1)c1ccc(F)cc1 | -1.0 | . | . | . | .
C/C=C/c1ccc2c(c1)O[C@H](CN(C)C(=O)Nc1ccc(F)cc1)[C@H](C)CN([C@@H](C)CO)S2(=O)=O | 21.1[16.7 µM] | 0.0 | . | -4.7 | -5.7
Cc1ccc(CN2C(=O)CCC2(C)c2nnnn2-c2c(C)cccc2C)cc1 (stereo not given) | . | 0.1 | -0.1 | -8.7 | 16.1*
COc1ccc(S(=O)(=O)NCc2ccccc2)cc1Br | 192.3* | . | -0.1 | -1.6 | 4.0
COc1cccc(C#Cc2ccc3c(c2)O[C@H](CN(C)C)[C@@H](C)CN([C@H](C)CO)S3(=O)=O)c1 | 3.6[16.7 µM] | -0.1 | 0.0 | -6.8 | -0.4
O=C(COC(=O)C1CCCN1C(=O)C12CC3CC(CC(C3)C1)C2)c1ccc(Br)cc1 (stereo not given) | -1.2 | . | 44.4* | -23.8 | -1.9
C[C@@H](O)C#Cc1ccc([C@@H]2[C@H]3CN(C(=O)c4ccc(F)cc4)CCCCN3[C@H]2CO)cc1 | -7.7[16.7 µM] | -0.6 | 0.3 | -7.4 | 1.2
COc1cccc(CNC(=O)C[C@@H]2CC[C@H]3[C@H](COc4ccc(NC(C)=O)cc4C(=O)N3C)O2)c1 | -36.7[16.7 µM] | 0.0 | 0.1 | . | .
SMILES | miR-122 sensor | E-selectin induc | FGF22 binding | S100A4 MyoIIA | SIRT5 block
CO[C@@H]1CN(C)C(=O)c2cc(NC(=O)NC3CCCCC3)ccc2OC[C@@H](C)NC[C@H]1C | -6.5[16.7 µM] | 0.2 | 0.1 | 14.2 | -0.3
CC(C)CNC(=O)C1(C)CCCCCN1C(=O)c1csnn1 (stereo not given) | -0.6 | 0.1 | -0.2 | -1.1 | .
O=C(c1c[nH]c2ccccc12)N1CCN(Cc2ccccc2)CC1 | 1.3 | 5.6 | 42.9* | -4.4 | -2.3
COc1cccc(NC(=O)N2CC(=O)N3[C@H](CO)[C@H](c4ccc(C5=CCCC5)cc4)[C@@H]3C2)c1 | . | -0.1 | . | 59.2 | -1.7
C[C@H](CO)N1C[C@H](C)[C@@H](CN(C)C(=O)Nc2ccc(F)cc2)OCCCC[C@H](C)Oc2ccc(NC(=O)Nc3ccc(C(F)(F)F)cc3)cc2C1=O | -5.1[16.7 µM] | 2.5 | 1.2* | -3.2 | -2.1
C[C@H](CO)N1C[C@H](C)[C@@H](CN(C)CC2CC2)Oc2cc(-c3ccc(F)cc3)ccc2S1(=O)=O | 8.0[16.7 µM] | . | 0.1 | -7.5 | 3.1
COc1ccc2c3c([nH]c2c1)[C@@H](CO)N(C(=O)c1ccc(F)cc1)CC31CN(C(=O)NC(C)C)C1 | . | 0.1 | -0.2 | -4.4 | 0.8
CCOc1cc(C=NN2CCCCCC2)ccc1O | -1.9 | -0.1 | -0.3 | -2.6 | 31.3*
CC(=O)N1CC2(C1)[C@H](c1ccc(-c3ccccc3C)cc1)[C@@H](CO)N2C(=O)CC1CC1 | . | -0.2 | -0.1 | 7.0 | -2.7
CC(=O)c1ccc(NC(=O)COC(=O)CC2CC3CCC2C3)cc1 (stereo not given) | -5.5 | . | 0.1 | -0.2 | 3.4
O=C(CN1CCOCC1)N[C@@H]1CC[C@H](CCNC(=O)Nc2cc(F)ccc2F)O[C@@H]1CO | . | -0.2 | 0.1 | -14.0 | 16.1*
COCC(=O)N1[C@H](CO)[C@H](c2ccccc2)[C@@H]1C#N | . | -0.1 | 0.1 | 4.9 | -1.7
C[C@@H]1CN([C@@H](C)CO)C(=O)Cc2cc(NC(=O)Nc3cccc4ccccc34)ccc2O[C@@H]1CN(C)Cc1ccc(C(=O)Nc2ccccc2N)cc1 | . | 24.6 | -0.2 | 0.5 | 8.1
COc1ccc(NC(=O)N(C)C[C@@H]2OCCCC[C@@H](C)Oc3ccc(NC(=O)Nc4ccc(C(F)(F)F)cc4)cc3C(=O)N([C@@H](C)CO)C[C@@H]2C)cc1 | . | 0.2 | . | -1.7 | 15.7*
